Assay results reported in ChEMBL document CHEMBL2406953, “Bioactive constituents of Indigofera spicata” (J Nat Prod, 2013).
The source made the active and inactive calls.

Tests used:
[1] = Cytotoxicity against mouse Hepa-1c1c7 cells; assay type: functional, cell-based
[2] = Chemopreventive index, ratio of IC50 for mouse Hepa1c1c7 cells to CD for quinone reductase in mouse Hepa1c1c7 cells
Mus musculus [3] = organism: Mus musculus; assay: Induction of quinone reductase in mouse Hepa1c1c7 cells; assay type: cell-based
Summary of the method: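 Phase II enzyme induction was measured in murine Hepa 1c1c7 hepatoma cells by a standard quinone reductase procedure. L-sulforaphane served as the positive control. Values are CD, the concentration that doubles quinone reductase activity, given as mean ± SD of three independent experiments.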

[4] = Cytotoxicity against human CCD-112CoN cells by SRB assay; assay type: cell-based
Summary of the method: (§1)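 Normal colon CCD-112CoN cells tested by SRB assay alongside HT-29; IC50 (50% growth inhibition) as mean ± SD of triplicate; paclitaxel positive control; fold selectivity = IC50 in CCD-112CoN divided by IC50 in HT-29.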

HT-29 [5] = assay: Cytotoxicity against human HT-29 cells after 72 hrs by SRB assay; assay type: functional, cell-based; conditions: HT-29, 72 h
Summary of the method: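 HT-29 colon cancer cells, sulforhodamine B assay, 72 h; paclitaxel positive control; IC50 defined as concentration inhibiting 50% cell growth, mean ± SD from a triplicate.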

[6] = Selectivity ratio of IC50 for human CCD-112CoN cells to IC50 for human HT29 cells; assay type: ADME, cell-based, HT-29; conditions: CCD-112CoN cells versus HT29 cells, read-out: Ratio IC50; summary of the method: as §1
697 [7] = assay: Cytotoxicity against human 697 cells after 72 hrs by MTS assay; assay type: functional, cell-based; conditions: Homo sapiens, 697, 72 h
Summary of the method: (§2)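 697 (DSMZ) and Raji (ATCC) cells at 200,000 cells/mL; compounds from 2 mM DMSO stock, diluted in 10% DMSO, eight three-fold dilutions giving final 10 to 0.005 µM plus 0; final DMSO 0.5%; vincristine sulfate 25 nM positive control. Quadruplicate wells, 48 and 72 h, 37°C, 5% CO2; MTS read-out; IC50 = 50% growth inhibition, mean ± SD of three independent experiments.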

Raji [8] = assay: Cytotoxicity against human Raji cells after 48 hrs by MTS assay; assay type: functional, cell-based; summary of the method: as §2
HT-29 [9] = assay: Antitumor activity against human HT-29 cells in hollow fiber implanted in immunodeficient NCr nu/nu mouse assessed as reduction in cell growth at 0.5 to 2 mg/kg, ip qd
697 [10] = assay: Cytotoxicity against human 697 cells after 48 hrs by MTS assay; assay type: functional, cell-based; conditions: Homo sapiens, 697, 48 h; summary of the method: as §2
Mus musculus [11] = assay: Toxicity in immunodeficient NCr nu/nu mouse at 0.5 to 2 mg/kg, ip qd; assay type: organism-based; design: dose 0.5-2 mg/kg, route intraperitoneal; conditions: in vivo
Raji [12] = assay: Cytotoxicity against human Raji cells after 72 hrs by MTS assay; assay type: functional, cell-based; summary of the method: as §2
Mus musculus [13] = assay: Toxicity in immunodeficient NCr nu/nu mouse at 5 to 30 mg/kg, ip qd; assay type: organism-based; design: dose 5-30 mg/kg, route intraperitoneal; conditions: in vivo
Summary of the method: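 Female NCr nu/nu mice with ip and sc hollow fibers (HT-29, MCF-7, MDA-MB-435 cells) given compound in 30% cyclodextrin ip once daily at 5, 10, 15, 30 mg/kg; bortezomib 1 mg/kg ip daily in 30% cyclodextrin as positive control; lethality monitored after each injection.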

MDA-MB-435 = assay: Antitumor activity against human MDA-MB-435 cells in hollow fiber implanted in immunodeficient NCr nu/nu mouse assessed as reduction in cell growth at 2 mg/kg, ip qd; assay type: functional; design: scale not given: the % may be the effect or the level left; conditions: route intraperitoneal
697 [14] = assay: Induction of cell death in human 697 cells at 10 uM after 48 to 72 hrs using propidium iodide staining by flow cytometry; assay type: functional
Summary of the method: (§3)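 697 cells at 200,000 cells/mL treated at final 10, 1.11, 0.123, 0.014, 0 µM (from 2 mM stock, 10% DMSO dilutions, final DMSO 0.5%) for 48 and 72 h; vincristine 25 and 5 nM positive control. Same dilutions run in parallel by MTS and by propidium iodide: cells pelleted, resuspended in PI/PBS, 15 min dark at room temperature, flow cytometry; three independent experiments.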

697 [15] = assay: Cytostatic activity against human 697 cells assessed as reduction in cell viability at 0.014 to 10 uM after 48 to 72 hrs by MTS assay; assay type: functional, cell-based; summary of the method: as §3

Row | SMILES | IC50 [1] [µM] | Ratio [2] | CD (Mus musculus [3]) [µM] | further results
1 | COc1ccc2c(c1/C=C/C(C)(C)O)O[C@H](c1ccccc1)CC2=O | 47.4 | 11.3 | 4.2 | 
2 | COc1ccc2c(c1/C=C/C(C)(C)OC)O[C@H](c1ccccc1)CC2=O | 49 | 5.9 | 8.3 | 
3 | COc1cc2c(c3c1C(=O)C[C@@H](c1ccccc1)O3)[C@H]1[C@@H](O2)OC(C)(C)[C@@H]1OC(C)=O (stereo in doubt; 2) [listing 1 of 2 here] | 63.9 | 376.7 |  | 
4 | COc1cc2c(c3c1C(=O)C[C@@H](c1ccccc1)O3)[C@H]1[C@@H](O2)OC(C)(C)[C@@H]1OC(C)=O (stereo in doubt; 2) [listing 2 of 2 here] |  |  | 0.2 | 
5 | COc1cc2c(c3c1C(=O)C[C@@H](c1ccccc1)O3)[C@H]1[C@@H](O2)OC(C)(C)[C@@H]1OC(C)=O (stereo in doubt; 5) |  |  | > 10 | 
6 | COc1ccc2c(c1C1=COC(C)(C)C1=O)O[C@H](c1ccccc1)CC2=O [(2S)-2,3-DIHYDROTEPHROGLABRIN] | 23.1 | 3.6 | 6.4 | 
7 | CC1(C)O[C@@H]2Oc3ccc(C(=O)/C=C/c4ccccc4)c(O)c3[C@@H]2[C@H]1O [(+)-TEPHROSONE] | 37.6 | 9.9 | 3.8 | 
8 | C[S@+]([O-])CCCCN=C=S [L-SULFORAPHANE] | 12.1 | 23.9 | 0.5 | 
9 | CC(=O)O[C@H]1C(=O)[C@@]2(C)[C@H]([C@H](OC(=O)c3ccccc3)[C@]3(O)C[C@H](OC(=O)[C@H](O)[C@@H](NC(=O)c4ccccc4)c4ccccc4)C(C)=C1C3(C)C)[C@]1(OC(C)=O)CO[C@@H]1C[C@@H]2O [PACLITAXEL] |  |  |  | IC50 [4]: 23 µM; IC50 (HT-29 [5]): 0.0006 µM; selectivity ratio [6]: 38300
10 | C=C(C)[C@H]1Cc2c(ccc3c2O[C@@H]2COc4cc(OC)c(OC)cc4[C@]2(O)C3=O)O1 [ROTENOLONE] | 0.2 | 0.6 | 0.4 | IC50 697 [7]: 0.5 µM; IC50 (Raji [8]): 5.6 µM; Activity (HT-29 [9]): inactive; IC50 [4]: 102 µM; IC50 697 [10]: 0.7 µM; Activity (Mus musculus [11]): Non-toxic; IC50 (Raji [12]): 2.4 µM; Activity (Mus musculus [13]): Toxic; IC50 (HT-29 [5]): 0.1 µM; Activity (MDA-MB-435): 20%; selectivity ratio [6]: 1020
11 | C=C(C)[C@H]1Cc2c(ccc3c2O[C@@H]2COc4cc(OC)c(OC)cc4[C@@H]2C3=O)O1 [ROTENONE] | 0.7 | 0.9 | 0.8 | IC50 697 [7]: 0.3 µM; IC50 (Raji [8]): 4.2 µM; IC50 [4]: > 127 µM; IC50 697 [10]: 0.3 µM; IC50 (Raji [12]): 1.1 µM; selectivity ratio [6]: > 423
12 | COc1cc2c(c(O)c1C(=O)/C=C/c1ccccc1)[C@H]1[C@@H](O2)OC(C)(C)[C@@H]1OC(C)=O [TEPHROPURPURIN] | 18.1 | 23.9 | 0.8 | 
13 | COc1cc2c(cc1OC)[C@]1(O)C(=O)c3ccc4c(c3O[C@@H]1CO2)C=CC(C)(C)O4 [TEPHROSIN] | 13.9 | 35.3 | 0.4 | Activity 697 [14]: 24%; IC50 697 [7]: 9 µM; IC50 (Raji [8]): > 10 µM; IC50 697 [10]: 5.4 µM; Activity 697 [15]: Active; IC50 (Raji [12]): > 10 µM; IC50 (HT-29 [5]): > 10 µM
